# Measured values gathered from unrelated publications.
# Protocols differ between the studies behind these lines.
# Technique: competition with immobilised ligand
# JAK2 JH1: Tyrosine-protein kinase JAK2, JH1 (JAK2, Homo sapiens, UniProt O60674)
SMILES,target,effect on,tested at,remaining binding [%]
CC(=O)N1CCC(c2ccc(C(=O)NC3=NCCN3)cc2C(F)(F)F)CC1,JAK2 JH1,cell-free assay,1 µM,100
COc1ncc2cc3ccccc3nc2c1C#N,JAK2 JH1,cell-free assay,5 µM,88
FC(F)(F)Oc1cccc(-c2cnc3ccc(-c4ccncc4)nn23)c1,JAK2 JH1,cell-free assay,5 µM,56
COc1cnc(Nc2cccc(S(N)(=O)=O)c2)nc1N1CCN(c2ccccc2)C(=O)C1,JAK2 JH1,binding,1 µM,6.1
Cc1cnc(Nc2ccc(C(=O)N3CCC(N4CCCC4)CC3)cc2)nc1-c1cc2ccccc2s1,JAK2 JH1,binding,1 µM,0
CN(C)C(=O)Cn1cc(-c2nc([C@@](C)(c3ccc(-c4cnc(N)nc4)cc3)C3CC3)no2)cn1,JAK2 JH1,cell-free assay,1 µM,73
O=C(NCCCN1CCOCC1)c1ccc(Nc2nccc(-c3cc4ccccc4s3)n2)cc1,JAK2 JH1,binding,1 µM,0.4
c1cncc(-c2cccc(Nc3nccc(NC4CCCCC4)n3)c2)c1,JAK2 JH1,binding,10 µM,0.05
CN(CCCC(F)(F)F)c1nccc(-c2cnn3ncccc23)n1,JAK2 JH1,cell-free assay,1 µM,94
O=C(NCCCN1CCOCC1)c1ccc(Nc2ncc(Cl)c(-c3ccc(Cl)s3)n2)cc1,JAK2 JH1,binding,1 µM,2.9
O=C(NCC1CCOCC1)c1n[nH]cc1NC(=O)c1c(F)cccc1F,JAK2 JH1,binding,1 µM,85
N[C@@H]1CCN(c2nccc(-c3cnn4ncccc34)n2)C1,JAK2 JH1,cell-free assay,1 µM,100
CS(=O)(=O)N1CCCC(NC(=O)[C@H](CCC2CCCCC2)NC(=O)c2ccc(CNC(=O)c3cnc4ccccn34)cc2)C1 (stereo partly drawn),JAK2 JH1,cell-free assay,0.1 µM,100
CNC(=O)[C@@H]1CC[C@@H](n2c(-c3ccc4cnccc4c3)nc3ccc(C(=O)NCc4cccc(C(N)=O)c4)cc32)C1,JAK2 JH1,binding,1 µM,100
COc1ccc2cc(OCC3(C(=O)O)CN(C(=O)c4ccc(F)cc4)C3)ccc2c1,JAK2 JH1,cell-free assay,1 µM,89
CC1CCCN1c1nccc(-c2cnn3ncccc23)n1 (stereo not drawn),JAK2 JH1,cell-free assay,1 µM,98
O=C(Nc1cccnn1)N1CCC(=Cc2cccc(Oc3ccc(C(F)(F)F)cn3)c2)CC1,JAK2 JH1,cell-free assay,1 µM,100
C[C@@H]1CN(c2ccc3ncc(-c4ccc5[nH]nc(C6CC6)c5c4)n3n2)C[C@H](C)O1,"Tyrosine-protein kinase JAK2 (JAK2, Homo sapiens, UniProt O60674)",binding,50 nM,100
